Bioassay records: PubChem BioAssay, several laboratories
hiPSC survival: enhancers of human iPSC single-cell survival; hiPSC single-cell survival, ATPlite luminescence; 100% = ROCK inhibitor wells, 0% = DMSO; AID 602274; survival enhancement, % at 20 µM; 0.044% of 360,000 active; in the data active means survival enhancement above about 18%;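 further: cells exposed to compounds for 16 hours before the ATP read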
SENP1 inh: SENP1 (human) catalytic domain inhibition; recombinant SENP1 catalytic domain, CyPet-SUMO1-YPet FRET cleavage; inhibition, % at 10 µM; 0.21% of 360,000 active; AID 624204; Q9P0U3;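 active means inhibition at least 30% at 10 µM, raw YFP signal under a set limit, fluorescence ratio 0.5 to 1.5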;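 further: 0% = enzyme with DMSO and 100% = no enzyme wells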
Target sequence (Q9P0U3 419-644 limits assumed): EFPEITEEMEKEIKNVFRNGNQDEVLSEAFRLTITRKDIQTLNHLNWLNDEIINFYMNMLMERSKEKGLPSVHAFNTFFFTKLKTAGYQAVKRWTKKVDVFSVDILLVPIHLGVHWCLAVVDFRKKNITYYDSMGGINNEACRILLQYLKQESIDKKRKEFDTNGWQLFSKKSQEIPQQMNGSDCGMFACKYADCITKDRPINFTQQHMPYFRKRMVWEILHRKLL
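System: Recombinant human SENP1 catalytic domain, His6-tagged | Incubation: Enzyme reaction for 50 min at room temperature, dark | Medium: Tris pH 8 with BME, BSA, NP40 and catalase | Also added: 25 nM SUMO1 FRET substrate | Compound: 10 µM single point, 0.5% DMSO | Measured by: FRET fluorescence in CFP and YFP emission channels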
FAS TE block: inhibitors of human fatty acid synthase thioesterase domain | recombinant FAS-TE, OMFH fluorogenic substrate, fluorescence endpoint | inhibition, % at 15 µM | 0.67% of 360,000 active;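 active means compounds whose normalised, plate-corrected inhibition of enzyme fluorescence in the single-dose primary screen is 50% or more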;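 further: 0% = DMSO with enzyme and 100% = substrate without enzyme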
Arrestin-AP2 inh: blocks beta-arrestin peptide binding to AP2 adaptin; AID 504490; 0.31% of 340,000 active; inhibition, % at 10 µM; FITC-arrestin peptide / GST-AP2 beads, flow cytometry; AP2 beta2 appendage carries R879A mutation;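 active means inhibition above a set limit, near 3 SD of compounds lacking own fluorescence, cut at about 54% in these data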;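 further: plate controls were DMSO wells for no effect and 5 µM unlabelled arrestin peptide for full effect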
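Material – GST-tagged AP2 beta2-adaptin appendage (R879A) on 4 µm glutathione beads · Probe or stimulus – fluorescein-tagged arrestin peptide at 50 nM final · Timing – 12 min plus 1 h, RT · Detection – bead flow cytometry, FITC channel · Read-out basis – inhibition as reduced fluorescein signal on beads, percent · Medium – PBS plus Tween 20 (0.05%) and BSA (0.1%)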
NR3A LBD binder: NR3A (human) ligand-binding domain modulation; NR3A LBD differential scanning fluorimetry, Tm shift; 0% = protein alone, 100% = glycine-bound protein; Tm shift relative to glycine control, % at 25 µM; 2.5% of 340,000 active; AID 1259313;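 active means melting temperature shift of at least 10% of the positive control shift, at one fixed dose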
H9c2 protect: modulators protecting cardiomyocytes from myocardial damage. H9c2 cardiomyocytes, H2O2 injury protection, ATPLite, 2 h. protection from H2O2 cell death, % at 20 µM. 0.63% of 360,000 active;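 active means compounds giving at least 50% protection of heart cells from peroxide-induced death in the single-dose screen, raw or plate-pattern-corrected value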;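 further: 0% = DMSO wells with peroxide and 100% = DMSO wells without peroxide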
An asterisk follows results filed as active; / = no result shown. In the library only some 4% were active in any assay of this set; here they are far more common.

SMILES	hiPSC survival	SENP1 inh	FAS TE block	Arrestin-AP2 inh	NR3A LBD binder	H9c2 protect
O=C(N/N=C/c1ccc(OC(=O)c2ccccc2)c([N+](=O)[O-])c1)c1ccc(O)cc1	4	3	-2	6	26*	21
CCCc1cc(CN(C)C(=O)c2ccc(OC3CCN(C(C)=O)CC3)c(OC)c2)[nH]n1	1	1	-4	/	/	-4
CC[C@@]12C(=O)N(c3cccc(F)c3)C(=O)N1[C@H](c1ccc(Br)cc1)[C@@H]1C(=O)N(C(C)(C)C)C(=O)[C@@H]12	-2	2	17	-1	-14	5
COC(=O)c1ccc(NC(=O)C(=O)N2CCN(C(=S)Nc3ccc(OC)cc3)CC2)cc1	-2	5	-10	15	5	-4
COC(=O)CN1C(=S)N(c2ccc(Cl)cc2)C(=O)C1CC(=O)Nc1ccc(F)cc1 (configuration not stated)	-1	1	23	-7	27*	25
CC1C(=O)N(Cc2cn(CCC3OCCCO3)nn2)CCS(=O)(=O)N1Cc1ccc(-c2ccc(Cl)cc2)cc1 (configuration not stated)	2	0	16	/	/	13
COc1cc(C2C(=O)c3ccccc3C2=O)ccc1O	0	-22	-6	7	3	4
CCc1ccc(CN2CCC(Oc3cc(C(=O)NC4CC4)ccc3OC)CC2)cc1	1	0	-1	/	/	8
COc1ccc(C(O)c2nc(-c3ccc4ccccc4c3)cs2)cc1 (configuration not stated)	-2	2	20	/	/	-22
Cc1nc(-c2ccc(O)c(O)c2)cs1	-4	-3	-7	22	1	61*
CC1=C(C(=O)N2CCCCCC2)CC(CC(=O)NCCN2CCOCC2)C(=O)N1Cc1ccccc1 (configuration not stated)	0	4	-7	/	/	0
O=C(Nc1ccc(Cl)c(Cl)c1)OCc1cnc(Cl)s1	0	5	43	0	12*	-27
COCCNc1cc(N)c([N+](=O)[O-])cc1[N+](=O)[O-]	2	1	-6	-15	1	0
O=C(C[C@@H]1C/C=C/CC[C@@H](Cc2ccc(F)cc2)C(=O)O[C@@H](c2ccccc2)CNC1=O)NCCO	-1	4	11	-4	4	59*
CN1CCN(c2oc(-c3ccccc3F)nc2S(=O)(=O)c2ccc(Cl)cc2)CC1	1	0	8	6	10*	-5
Cc1ccc(S(=O)(=O)n2cccc2/C=C/[N+](=O)[O-])cc1	-1	-8	-5	/	/	1
Oc1cnn(-c2ccccc2)c1	-1	3	-13	-7	15*	7
Cc1ccc2c(c1)nc1c3ccccc3nc(-c3ccccc3N)n21	3	1	1	/	/	58*
COC(=O)C1(C(=O)OC)c2ccccc2N(S(=O)(=O)c2ccc(C)cc2)C1CC(C)=O (configuration not stated)	/	2	/	/	/	/
CCCC(=O)NC(NC(=S)Nc1ccc(N=Nc2ccccc2)cc1)C(Cl)(Cl)Cl (configuration not stated)	-1	3	6	-4	22*	-23
Nc1ncc(Br)cc1S(=O)(=O)NCCC(=O)Nc1cccc(Cl)c1	-3	-2	35	-6	23*	-10
COc1ccc(NC(=O)N(CCCN(C)C)Cc2cc3cc(OC)ccc3[nH]c2=O)cc1	1	2	-8	1	-2	51*
CC(=O)Nc1ccc(-c2ccnc3c2CC(C)(C(=O)Nc2ccc(F)c(Cl)c2)O3)cc1 (configuration not stated)	1	2	16	/	/	12
COc1cc(/C=N/NC(=O)c2ccc(O)cc2)ccc1OCC(=O)Nc1cccc([N+](=O)[O-])c1	1	1	1	3	1	34
CCCn1c(=O)c2ccccc2n2c(SCCOc3ccc(OC)cc3)nnc12	-2	1	13	28	11*	4
SMILES	hiPSC survival	SENP1 inh	FAS TE block	Arrestin-AP2 inh	NR3A LBD binder	H9c2 protect
CCc1nc2c(OCc3cc(Cl)cc(Cl)c3)cccn2c1N(C=O)Cc1ccccc1	1	-5	26	/	/	-15
CCC1(CC)SCCNC1=O	-2	2	-4	3	0	-6
Cc1ccc(SCCC(=O)Nc2ccccc2C(=O)NC(C)C)cc1	-1	1	14	-3	14*	-4
CC[C@@H](C(=O)n1nc(C)cc1C)[C@H](NS(=O)(=O)c1ccc(C)cc1)c1ccccc1	-2	0	17	1	13*	-22
CC1(C(=O)Nc2cccc3c2CCCC3)CCN1C(=O)c1cccc(F)c1 (configuration not stated)	-3	0	4	/	/	4
CN(C)S(=O)(=O)N1CCN(C(=O)c2cccc(Br)c2)CC1	0	1	-6	15	11*	-1
CCOc1ccc(C(=O)NC(=S)Nc2cccc(NC(=O)c3ccco3)c2)cc1[N+](=O)[O-]	0	1	28	0	16*	8
Cc1ccccc1N=C1SC(CC(=O)Nc2ccc3ccccc3c2)C(=O)N1Cc1ccccn1 (configuration not stated)	0	2	40	-4	22*	5
CCCC(Oc1ccc(Br)cc1)c1nc2c3cc(OC)c(OC)cc3nc(=S)n2[nH]1 (configuration not stated)	-2	-4	29	2	16*	6
O=C(O)[C@]1(S(=O)(=O)c2ccccc2)C[C@@H]2ON=C(c3cccc(Br)c3)[C@@H]2C1	1	3	-10	4	-1	4
CCC1CCCCN1CCNS(=O)(=O)c1ccc2c(c1)oc(=O)n2C (configuration not stated)	1	-5	-6	-9	14*	8
Cc1ccc(S(=O)(=O)Nc2ccc(O)c3ncccc23)cc1	-1	1	7	9	-3	52*
CC(C)NC(=O)C1(C)CN(S(C)(=O)=O)CC(=O)N1C1CCCCCC1 (configuration not stated)	/	-2	/	/	/	/
O=c1[nH]c2cc([N+](=O)[O-])ccc2c2ccccc12	2	8	9	53	-1	65*
Cc1ccccc1NC(=O)C1C(=O)Nc2ccccc2C(=O)N1Cc1ccccc1 (configuration not stated)	/	2	/	/	/	/
Cc1cc(Oc2ccccc2)nc(-c2ccccc2O)n1	0	0	22	-2	2	-14
CC(C)C(=O)N1CCC1(C)C(=O)Nc1cc(-c2ccccc2)nn1C (configuration not stated)	10	4	-2	/	/	-3
Cc1ccccc1NC(=O)Nc1nc(C(N)c2ccccc2)cs1 (configuration not stated)	-3	0	-6	/	/	2
Nc1ccccc1C(=O)NCc1ccc(Cl)cc1	0	6	-9	32	12*	4
O=C(Nc1ccc(C(F)(F)F)cc1-c1ccccc1)c1ccccc1	0	2	-4	6	-1	2
